The source of these data is ChEMBL document CHEMBL1134581, “Synthesis and in vitro antitumor activity of oligonucleotide-tethered and related platinum complexes” (J Med Chem, 2001).

What all share (type): functional, cell-based, Homo sapiens
One assay has as its system A2780. Kind of assay: Growth and colony formation inhibition of A2780 ovarian cancer cell lines. The method, boiled down:
(§1)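 Colony formation assay in A2780 (wt p53) and SW626 (mutant p53) monolayers, RPMI 1640 with 10% FBS and 2 mM L-glutamine, 37 °C, 5% CO2. 300–500 cells/well, attached 1 day, then serially diluted drug. Exposure 7 days for A2780, 10 days for SW626. Colonies fixed and stained with 0.1% crystal violet in methanol, then counted. IC50 extrapolated. Mean ± SD of three experiments.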

A further assay relates to SK-OV-3. As to the kind of experiment: Growth and colony formation inhibition of SKOV-3 ovarian cancer cell lines. The essentials:
(§2)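 Colony formation in PA-1 (wt p53, 7 days of drug) and SKOV-3 (p53-null, 10 days of drug). Both in RPMI 1640 with 10% FBS and 2 mM L-glutamine, 300–500 cells/well, attached 1 day. Colonies stained with 0.1% crystal violet in methanol and counted. IC50 extrapolated; three experiments. Also an MTT assay: PA-1 1000 cells/well, 1 day attachment, 5 days of drug; SKOV-3 600 cells/well, 2 days attachment, 7 days of drug. MTT 5 h, DMSO, read at 570/630 nm; four experiments.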

The nature of assay [1]: Growth and colony formation inhibition of SW626 ovarian cancer cell lines. The essentials: as §1
Assay [2] in a line: Growth and colony formation inhibition of PA-1 ovarian cancer cell lines. The essentials:
as §2

Assay [3] in a line: Growth and colony formation inhibition of VM-1 leukemia cancer cell lines. The method, boiled down:
(§3)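 CEM and teniposide-resistant CEM/VM-1 leukemia cells in suspension, MEM with 10% FBS and 2 mM L-glutamine, 37 °C, 5% CO2. Exponentially growing cells seeded in triplicate at 3 × 10^5 cells/mL. Drugs dissolved in DMSO or PBS, serially diluted, 48 h exposure. Growth inhibition by Coulter counting. IC50 extrapolated from the concentration–% inhibition plot. Mean ± SD of three experiments.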

The subject of another assay is CCRF-CEM. As to the kind of experiment: Growth and colony formation inhibition of CEM leukemia cancer cell lines. The essentials:
as §3

Usually IC50 stands for the concentration that gives 50% inhibition. Lower therefore signals higher potency. For “3-(7a-Chloro-7-diisopropylamino-hexahydro-6-oxa-1,3a-diaza-platinum-7lambda*5*-phospha-inden-7-yloxy)-propionitrile”, the IC50 in the assay on A2780 is 125 µM; in the assay on SK-OV-3, more than 200 µM; in assay [1] it was more than 200 µM; in assay [2], 165 µM.
“Amminedichloro(2-hydroxyethylamine)platinum (II)”: the 50% inhibitory concentration (IC50) with SK-OV-3 is 13 µM; in assay [2] it was 0.7 µM.
For “Amminedichloro(4-hydroxybutylamine)platinum (II)”, the values for the IC50 (with SK-OV-3; in assay [2]) were 6 µM and 0.4 µM, respectively.
Turning to “Amminetetrachloro(4-hydroxybutylamine)platinum(IV)”, the half-maximal inhibitory concentration (IC50) in the assay with SK-OV-3 is 9 µM; in assay [2] it was 0.2 µM.
As for “Amminetetrachloro(4-hydroxyethylamine)platinum(IV)”, the IC50 in the assay on SK-OV-3 stood at 10 µM; in assay [2], 0.9 µM.
In the case of CARBOPLATIN, the values for the IC50 (with SK-OV-3; in assay [2]) were 28.5 µM and 2.4 µM, respectively.
Turning to CISPLATIN, the IC50 is 0.6 µM with A2780; 0.5 µM with SK-OV-3; 0.5 µM in assay [1]; less than 1 µM in assay [3]; 0.3 µM in assay [2]; less than 1 µM in the assay with CCRF-CEM.
Consider “DICHLORO(AMMINO ETHYLAMMINO ETHANOL) PLATINUM(II) [listing 1 of 2 here]”, for which the IC50 in the assay on SK-OV-3 was found to be 30 µM; in assay [2] it was 2.9 µM.
“DICHLORO(AMMINO ETHYLAMMINO ETHANOL) PLATINUM(II) [listing 2 of 2 here]”: the IC50 was found to be 26 µM in the assay on SK-OV-3 and 1.7 µM in assay [2].
Turning to “Dichloro diacetyl oxy-(amino ethylamino ethanol) platinum”, the half-inhibitory concentration (IC50) in the assay with A2780 turned out to be 2.8 µM; with SK-OV-3, 24 µM; in assay [1], 28 µM; in assay [3], 7 µM; in assay [2] it was 1.5 µM; with CCRF-CEM, 7 µM.
Turning to “Dichlorodi(3-hydroxypropylamine)platinum (II)”, the half-maximal inhibitory concentration (IC50) in the assay with SK-OV-3 turned out to be 20 µM; in assay [2], 1.2 µM.
Turning to “Dichlorodi(4-hydroxybutylamine)platinum (II)”, the IC50 is 23 µM with SK-OV-3 and 1.5 µM in assay [2].
As to “Dichlorodiacetyl oxy-(ammino acetoxy butylammino ethanol) platinum (II)”, the IC50 was 22 µM in the assay with SK-OV-3 and 0.8 µM in assay [2].
The like results for “Dichlorodiacetyl oxy-(ammino acetoxy ethylammino ethanol) platinum (II)” were, in that order, 10 µM and 2.8 µM.
Turning to “Tetrachlorodi(3-hydroxypropylamine)platinum(IV)”, the 50% inhibitory concentration (IC50) with A2780 is 1.6 µM; with SK-OV-3, 10 µM; in assay [1] it was 3 µM; in assay [3], 5 µM; in assay [2], 0.6 µM; with CCRF-CEM, 8 µM.
On to “Tetrachlorodi(4-hydroxybutylamine)platinum(IV)”, for which the IC50 came out at 2.2 µM in the assay with A2780; 4 µM with SK-OV-3; 7 µM in assay [1]; 10 µM in assay [3]; 1 µM in assay [2]; 10 µM with CCRF-CEM.
